Assay results as given in paper PMC10413923 (Journal of Enzyme Inhibition and Medicinal Chemistry, 2023).

What was measured:
Assay type in all cases: cell-based
IL-6 = IL-6 level by ELISA in conditioned medium of LPS-human macrophages; settings: 14b at EC50 (5.3 µmol/mL), 48 h
Method in brief: (§1)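 IL-6, IL-1β, TNF-α and NF-κB levels were measured in LPS-stimulated human macrophages exposed to test compound. Comparison groups were untreated LPS-macrophages as negative control and dexamethasone-treated macrophages as reference.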

NF-kβ = NF-kβ level by ELISA in LPS-human macrophages; settings: 14b at EC50 (5.3 µmol/mL), 48 h
Method in brief: as §1

HO-1 (HMOX1) = assay: HO-1; settings: LPS-human macrophages, 48 h; 14b at EC50 (5.3 µmol/mL); qPCR
Method in brief: (§2)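 LPS-stimulated human macrophages (inflammatory model) were exposed to test compound at 5.3 µmol/mL for 48 h. Akt and HMOX1 (HO-1) gene expression was measured alongside untreated LPS-macrophages as negative control and dexamethasone-treated macrophages as reference. Expression is reported as fold change relative to untreated macrophage cells.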

IL-1β = IL-1β level by ELISA in conditioned medium of LPS-human macrophages; settings: 14b at EC50 (5.3 µmol/mL), 48 h
Method in brief: as §1

TNF-α = TNF-α level by ELISA in conditioned medium of LPS-human macrophages; settings: 14b at EC50 (5.3 µmol/mL), 48 h
Method in brief: as §1

Akt = Akt gene expression by qPCR in LPS-human macrophages; settings: 48 h, 14b at EC50 (5.3 µmol/mL)
Method in brief: as §2

SMILES: COc1ccc(C(C)=NNC(=O)COc2ccc3c(C)cc(=O)oc3c2C)cc1OC [Compound 14b, 2–(4,8-Dimethyl-2-oxo-2H-chromen-7-yloxy)-N'-(1–(3,4-dimethoxyphenyl)ethylidene)acetohydrazide]
- reduction in IL-6 level relative to negative control cells (IL-6): 1.41 fold
- NF-kβ modulation compared with Dexa (in words) (NF-kβ): comparable efficacy to Dexa
- reduction in NF-kβ level relative to untreated control cells (NF-kβ): 2.31 fold
- upregulation of HO-1 gene expression compared to untreated macrophage cells (HO-1 (HMOX1)): 6.5 fold
- reduction in IL-1β level relative to untreated macrophage cells (IL-1β): 1.65 fold
- reduction in TNF-α level relative to untreated control cells (TNF-α): 1.19 fold

SMILES: C[C@@H]1C[C@H]2[C@@H]3CCC4=CC(=O)C=C[C@]4(C)[C@@]3(F)[C@@H](O)C[C@]2(C)[C@@]1(O)C(=O)CO [Dexa, dexamethasone, reference compound]
- increase in Akt gene expression relative to untreated macrophage cells (Akt): 3.2 fold
- upregulation of HO-1 gene expression compared to untreated macrophage cells (HO-1 (HMOX1)): 4.38 fold
